Structures are written as SMILES. The source made the active and inactive calls.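 Rule for the calls, unless noted: active = viability at or under a set limit in both replicates, limit being median viability minus 3 SD (cut at about 48% in these data, passing the limit was not always enough); inconclusive = at or under the limit in just one replicate; inactive = at or above the limit in both replicates.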

The first assay can be described thus: HUVEC growth inhibition – cell-based, human, primary screen (AID 575;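 active = viability at or below 30% in both replicate assays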;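 note: 100% = median of untreated cell wells with 0.1% DMSO on each plate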). Conditions: HUVEC proliferation, CellTiter-Glo luminescence, 72 h; at 10 µM; stronger effect = lower value. The gist of the method: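 Timing: 72 h treatment at 37 °C; material: HUVEC primary cells; technique: CellTiter-Glo luminescence measuring cellular ATP; controls: vehicle and MePR control wells; measure: percent of median DMSO-control luminescence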
On the technique in general: ATP-based viability assays read luminescence as a measure of living cells.
With `COCCCNC(=O)c1ccc(CS(=O)(=O)c2ccc(OC)cc2)o1`, the viability (as a rule, a read-out of living cells in per cent, often relative to untreated cells) was 95.4% (inactive).

Take `O=C(c1ccc(CSCc2ccccc2F)o1)N1CCN(c2ccc(N3CCOCC3)nn2)CC1`: the viability is 54.7% (inactive).

As for `COCCOC(=O)c1[nH]c2c(c1C)C(=O)CC(c1ccco1)C2` (stereo not given), the viability is 57% (inactive).

For the compound `CCOC(=O)CSc1nnc(Cn2c(=O)sc3ccccc32)n1C`, the viability was 87% (inactive).

Turning to `CCCC(=O)C1=C(N(C)c2ccccc2)CC(C)(C)C(C(=O)OC)C1=O` (stereo not given), the viability is 97.9% (inactive).

With `CC1(C)CC(=O)N(CC(=O)NCc2ccccc2)c2ccccc2S1(=O)=O`, the viability was 106% (inactive).

Take `CCOc1cc(C2NC(=O)NC(O)(C(F)(F)F)C2C(=O)c2ccccc2)ccc1OC` (stereo not given): the viability was 104% (inactive).

On to `Cn1c(C(=O)NCCN2CCN(c3ccccc3F)CC2)cc2c(=O)n(C)c3ccccc3c21`, for which the viability is 70.3% (inactive).

`Cc1cc2ccccc2n1CCNC(=O)C1CC1`: the viability is 89.8% (inactive).

`Cc1cccc(NC(=O)CS(=O)(=O)c2cn(C)c3ccccc23)c1`: the viability is 105% (inactive).

As to `COc1nnc(-c2ccc(C)c(S(=O)(=O)NCCO)c2)c2ccccc12`, the viability is 110% (inactive).

With `COc1ccc(-c2cnc(SCC(=O)Nc3ccc4c(c3)OCO4)n2Cc2ccco2)cc1`, the viability was 76.9% (inactive).

On to `Cn1cnc2cc(NC(=O)c3ccc(Cl)cc3)ccc21`, for which the viability is 88.1% (inactive).

For `CC1CCc2nn(CC(=O)Nc3ccc(F)cc3F)cc2C1` (stereo not given), the viability is 100% (inactive).

Regarding `Cc1ccc(-c2noc(CN3CCN(c4ccccc4F)CC3)n2)cc1`, the viability is 121% (inactive).

As for `Cc1ccc(NC(=O)c2cc(-c3ccc(C)o3)nc3ccccc23)nc1`, the viability was 73% (inactive).

Consider `Cc1nnc(N2C(=O)C(O)=C(C(=O)c3ccco3)C2c2ccc(F)cc2)s1` (stereo not given), for which the viability is 120% (inactive).

In the case of `COc1ccccc1N(CC(=O)Nc1cccnc1)S(C)(=O)=O`, the viability is 89.8% (inactive).

Take `CCCc1cc(C(=O)Nc2ccccc2SC)no1`: the viability is 104% (inactive).

In the case of `O=C(CSc1nc2c(c(=O)n1-c1ccc(F)cc1)SCC2)NCC1CCCO1` (stereo not given), the viability was 92.6% (inactive).

Regarding `COc1ccc(-c2nc(C)c(C(C)=O)n2O)cc1OC`, the viability was 91% (inactive).

Consider `C=CCOC(=O)COc1ccc2c(C)c(C)c(=O)oc2c1C`, for which the viability was 97.9% (inactive).

In the case of `CN(C)CCCNC(=O)CCC1CCCCC1`, the viability was 101% (inactive).

`CC(C)(O)C#Cc1ccc(C(=O)N2CCN(C(=O)c3ccco3)CC2)cc1`: the viability was 108% (inactive).

As for `Nc1cccc2c1C(=O)N(c1ccccc1)C2=O`, the viability was 91.4% (inactive).

For the compound `COc1ccc(N2CCN(CCNC(=O)CCS(=O)(=O)c3cccc4nsnc34)CC2)cc1`, the viability is 99.9% (inactive).

`CCOC(=O)CCc1c(C)nc2cc(-c3ccc(F)cc3)[nH]n2c1=O`: the viability is 97.6% (inactive).

On to `O=C1CC(c2cccnc2)c2cc3c(cc2N1)OCO3` (stereo not given), for which the viability is 88.7% (inactive).

On to `COc1ccccc1CNC(=O)C1CCCN(S(=O)(=O)c2cccc3cccnc23)C1` (stereo not given), for which the viability is 111% (inactive).

Regarding `Oc1c(C(c2ccccc2)N2CCc3ccccc3C2)sc2ncnn12` (stereo not given), the viability is 74.4% (inactive).

For `O=C(NCCc1c[nH]c2ccccc12)c1cnc2n(c1=O)CCS2`, the viability was 81.8% (inactive).

Take `CC(NC(=O)c1cc2c(=O)n(C)c3ccccc3c2n1C)c1ccc2c(c1)OCCO2` (stereo not given): the viability was 77% (inactive).

Consider `CCOC(=O)c1ccc(-n2c(C)nc3c(cnn3-c3ccccc3C)c2=O)cc1`, for which the viability is 117% (inactive).

Regarding `COc1ccc(CCNC(=O)CSc2nnnn2-c2ccccc2OC)cc1OC`, the viability was 102% (inactive).

`CCCSc1nnc(N2C(=O)CC(c3ccsc3)C3=C2CCCC3=O)s1` (stereo not given): the viability was 93.8% (inactive).

With `COC(=O)Cn1c(=O)c2c(nc3n2CC(C)CN3c2ccc(C)c(C)c2)n(C)c1=O` (stereo not given), the viability is 93.2% (inactive).

For the compound `O=C(Nc1cccnc1)Nc1ccccn1`, the viability was 105% (inactive).

As to `CCn1cc(C(=O)NCc2ccccc2OC)c(=O)c2cc(S(=O)(=O)N(C)C)ccc21`, the viability is 78.3% (inactive).

For the compound `CC1CCN(c2oc(-c3ccccc3F)nc2C#N)CC1`, the viability was 78.7% (inactive).

On to `Clc1ccc(Nc2ncnc3c2cnn3-c2ccccc2)cc1`, for which the viability was 86% (inactive).

The nature of the next assay: growth inhibitors of H69AR lung tumor, primary screen, human, duplicate replicates (AID 580).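 Note: 100% = mean luminescence of untreated wells and 0% = no signal.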 The following applies: H69AR lung tumor cells viability, ATP luminescence, 72 h; at 10 µM; stronger effect = lower value.
`COCCCNC(=O)c1ccc(CS(=O)(=O)c2ccc(OC)cc2)o1`: the viability was 91.6% (inactive).

As to `O=C(c1ccc(CSCc2ccccc2F)o1)N1CCN(c2ccc(N3CCOCC3)nn2)CC1`, the viability was 79.7% (inactive).

For the compound `COCCOC(=O)c1[nH]c2c(c1C)C(=O)CC(c1ccco1)C2` (stereo not given), the viability was 23.6% (active).

Turning to `CCOC(=O)CSc1nnc(Cn2c(=O)sc3ccccc32)n1C`, the viability is 96.7% (inactive).

Take `CCCC(=O)C1=C(N(C)c2ccccc2)CC(C)(C)C(C(=O)OC)C1=O` (stereo not given): the viability was 94.4% (inactive).

Consider `CC1(C)CC(=O)N(CC(=O)NCc2ccccc2)c2ccccc2S1(=O)=O`, for which the viability is 92.6% (inactive).

As to `CCOc1cc(C2NC(=O)NC(O)(C(F)(F)F)C2C(=O)c2ccccc2)ccc1OC` (stereo not given), the viability was 102% (inactive).

Take `Cn1c(C(=O)NCCN2CCN(c3ccccc3F)CC2)cc2c(=O)n(C)c3ccccc3c21`: the viability is 69.7% (inactive).

With `Cc1cc2ccccc2n1CCNC(=O)C1CC1`, the viability is 88.1% (inactive).

Take `Cc1cccc(NC(=O)CS(=O)(=O)c2cn(C)c3ccccc23)c1`: the viability is 90.6% (inactive).

`COc1nnc(-c2ccc(C)c(S(=O)(=O)NCCO)c2)c2ccccc12`: the viability is 87.9% (inactive).

As to `COc1ccc(-c2cnc(SCC(=O)Nc3ccc4c(c3)OCO4)n2Cc2ccco2)cc1`, the viability is 83.4% (inactive).

Consider `Cn1cnc2cc(NC(=O)c3ccc(Cl)cc3)ccc21`, for which the viability is 93% (inactive).

For `CC1CCc2nn(CC(=O)Nc3ccc(F)cc3F)cc2C1` (stereo not given), the viability was 104% (inactive).

Consider `Cc1ccc(-c2noc(CN3CCN(c4ccccc4F)CC3)n2)cc1`, for which the viability was 92.5% (inactive).

Take `Cc1ccc(NC(=O)c2cc(-c3ccc(C)o3)nc3ccccc23)nc1`: the viability is 4.86% (active).

With `Cc1nnc(N2C(=O)C(O)=C(C(=O)c3ccco3)C2c2ccc(F)cc2)s1` (stereo not given), the viability was 99.6% (inactive).

As to `COc1ccccc1N(CC(=O)Nc1cccnc1)S(C)(=O)=O`, the viability is 89.3% (inactive).

As for `CCCc1cc(C(=O)Nc2ccccc2SC)no1`, the viability was 81.1% (inactive).

For the compound `O=C(CSc1nc2c(c(=O)n1-c1ccc(F)cc1)SCC2)NCC1CCCO1` (stereo not given), the viability was 105% (inactive).

For the compound `COc1ccc(-c2nc(C)c(C(C)=O)n2O)cc1OC`, the viability is 94.9% (inactive).

For the compound `C=CCOC(=O)COc1ccc2c(C)c(C)c(=O)oc2c1C`, the viability was 125% (inactive).

As to `CN(C)CCCNC(=O)CCC1CCCCC1`, the viability was 94% (inactive).

As for `CC(C)(O)C#Cc1ccc(C(=O)N2CCN(C(=O)c3ccco3)CC2)cc1`, the viability was 96.9% (inactive).

In the case of `Nc1cccc2c1C(=O)N(c1ccccc1)C2=O`, the viability is 98.8% (inactive).

As for `COc1ccc(N2CCN(CCNC(=O)CCS(=O)(=O)c3cccc4nsnc34)CC2)cc1`, the viability was 103% (inactive).

On to `CCOC(=O)CCc1c(C)nc2cc(-c3ccc(F)cc3)[nH]n2c1=O`, for which the viability was 101% (inactive).

Regarding `O=C1CC(c2cccnc2)c2cc3c(cc2N1)OCO3` (stereo not given), the viability was 104% (inactive).

Turning to `COc1ccccc1CNC(=O)C1CCCN(S(=O)(=O)c2cccc3cccnc23)C1` (stereo not given), the viability was 92% (inactive).

For `Oc1c(C(c2ccccc2)N2CCc3ccccc3C2)sc2ncnn12` (stereo not given), the viability was 85% (inactive).

Consider `O=C(NCCc1c[nH]c2ccccc12)c1cnc2n(c1=O)CCS2`, for which the viability is 82% (inactive).

For `CC(NC(=O)c1cc2c(=O)n(C)c3ccccc3c2n1C)c1ccc2c(c1)OCCO2` (stereo not given), the viability was 42.7% (active).

Take `CCOC(=O)c1ccc(-n2c(C)nc3c(cnn3-c3ccccc3C)c2=O)cc1`: the viability is 98.1% (inactive).

Regarding `COc1ccc(CCNC(=O)CSc2nnnn2-c2ccccc2OC)cc1OC`, the viability was 90.1% (inactive).

Take `CCCSc1nnc(N2C(=O)CC(c3ccsc3)C3=C2CCCC3=O)s1` (stereo not given): the viability was 92.7% (inactive).

Regarding `COC(=O)Cn1c(=O)c2c(nc3n2CC(C)CN3c2ccc(C)c(C)c2)n(C)c1=O` (stereo not given), the viability was 85.5% (inactive).

As to `O=C(Nc1cccnc1)Nc1ccccn1`, the viability is 96.9% (inactive).

As to `CCn1cc(C(=O)NCc2ccccc2OC)c(=O)c2cc(S(=O)(=O)N(C)C)ccc21`, the viability was 77.6% (inactive).

For the compound `CC1CCN(c2oc(-c3ccccc3F)nc2C#N)CC1`, the viability is 92% (inactive).

Take `Clc1ccc(Nc2ncnc3c2cnn3-c2ccccc2)cc1`: the viability was 78.7% (inactive).

(Values after PubChem BioAssay.)
